Measurements from ChEMBL document CHEMBL4689842, “EUbOPEN Chemogenomics Library wave 1” (2021).

Test system: U2OS
Assay: Multiplex assay against U2OS
Format: toxicity, cell-based
Conditions: human
Outline: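 Per cents of healthy-nucleus cells form the tubulin, mitochondrial-mass and membrane-permeability phenotype values. Live cells were stained at seeding with Hoechst33342, BioTracker Green Microtubule Cytoskeleton Dye, MitoTracker Red and Annexin V Alexa Fluor 680. After compound addition they were imaged on a CQ1 microscope at 37°C and 5% CO2, and CellPathfinder machine-learning gating split them into Hoechst high-intensity objects or normal cells, normal cells into healthy, pyknosed or fragmented nuclei, and pyknosed cells into mitotic or apoptotic.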

[1] = 12 h, 1 µM, compound concentration 1 uM, replicate 1
[2] = 12 h, 1 µM, compound concentration 1 uM, replicate 2
[3] = 12 h, 10 µM, compound concentration 10 uM, replicate 1
[4] = 12 h, 10 µM, compound concentration 10 uM, replicate 2
[5] = 24 h, 1 µM, compound concentration 1 uM, replicate 1
[6] = 24 h, 1 µM, compound concentration 1 uM, replicate 2
[7] = 24 h, 10 µM, compound concentration 10 uM, replicate 1
[8] = 24 h, 10 µM, compound concentration 10 uM, replicate 2
[9] = 48 h, 1 µM, compound concentration 1 uM, replicate 1
[10] = 48 h, 1 µM, compound concentration 1 uM, replicate 2
[11] = 48 h, 10 µM, compound concentration 10 uM, replicate 1
[12] = 48 h, 10 µM, compound concentration 10 uM, replicate 2

What does the source list for COc1ccc(-c2ccc3ncc4c(c3c2)n(-c2ccc(N3CCNCC3)c(C(F)(F)F)c2)c(=O)n4C)cn1.O=C(O)/C=C\C(=O)O [BGT-226]?
Population Apoptotic (%) [1]: 86%; Population Fragmented Nuclei (%) [1]: 50%; Population Healthy Nuclei (%) [1]: 10%; Population Hoechst High Intensity Objects (%) [1]: 14%; Population Membrane Permeable-Phenotype (%) [1]: 58%; Population Mitotic Cells (%) [1]: 13%; Population Normal (%) [1]: 85%; Population Pyknosed Nuclei (%) [1]: 38%; Total Cell Count [1]: 182; Population Apoptotic (%) [2]: 81%; Population Fragmented Nuclei (%) [2]: 24%; Population Healthy Nuclei (%) [2]: 45%; Population Hoechst High Intensity Objects (%) [2]: 17%; Population Membrane Permeable-Phenotype (%) [2]: 70%; Population Mitochondria Different-Phenotype (%) [2]: 94%; Population Mitotic Cells (%) [2]: 18%; Population Normal (%) [2]: 82%; Population Pyknosed Nuclei (%) [2]: 29%; Population Tubulin-Different-Phenotype (%) [2]: 94%; Total Cell Count [2]: 45; Population Apoptotic (%) [3]: 97%; Population Fragmented Nuclei (%) [3]: 33%; Population Healthy Nuclei (%) [3]: 1%; Population Hoechst High Intensity Objects (%) [3]: 13%; Population Membrane Permeable-Phenotype (%) [3]: 50%; Population Mitochondria Different-Phenotype (%) [3]: 50%; Population Mitotic Cells (%) [3]: 2%; Population Normal (%) [3]: 86%; Population Pyknosed Nuclei (%) [3]: 65%; Population Tubulin-Different-Phenotype (%) [3]: 50%; Total Cell Count [3]: 258; Population Apoptotic (%) [4]: 100%; Population Fragmented Nuclei (%) [4]: 70%; Population Healthy Nuclei (%) [4]: 9%; Population Hoechst High Intensity Objects (%) [4]: 62%; Population Membrane Permeable-Phenotype (%) [4]: 24%; Population Mitochondria Different-Phenotype (%) [4]: 32%; Population Mitotic Cells (%) [4]: 0%; Population Normal (%) [4]: 37%; Population Pyknosed Nuclei (%) [4]: 19%; Population Tubulin-Different-Phenotype (%) [4]: 24%; Total Cell Count [4]: 675; Population Apoptotic (%) [5]: 98%; Population Fragmented Nuclei (%) [5]: 47%; Population Healthy Nuclei (%) [5]: 5%; Population Hoechst High Intensity Objects (%) [5]: 14%; Population Membrane Permeable-Phenotype (%) [5]: 75%; Population Mitochondria Different-Phenotype (%) [5]: 87%; Population Mitotic Cells (%) [5]: 1%; Population Normal (%) [5]: 85%; Population Pyknosed Nuclei (%) [5]: 47%; Population Tubulin-Different-Phenotype (%) [5]: 75%; Total Cell Count [5]: 181; Population Apoptotic (%) [6]: 83%; Population Fragmented Nuclei (%) [6]: 20%; Population Healthy Nuclei (%) [6]: 40%; Population Hoechst High Intensity Objects (%) [6]: 30%; Population Membrane Permeable-Phenotype (%) [6]: 66%; Population Mitochondria Different-Phenotype (%) [6]: 91%; Population Mitotic Cells (%) [6]: 16%; Population Normal (%) [6]: 69%; Population Pyknosed Nuclei (%) [6]: 40%; Population Tubulin-Different-Phenotype (%) [6]: 91%; Total Cell Count [6]: 43; Population Apoptotic (%) [7]: 97%; Population Fragmented Nuclei (%) [7]: 39%; Population Healthy Nuclei (%) [7]: 0%; Population Hoechst High Intensity Objects (%) [7]: 15%; Population Membrane Permeable-Phenotype (%) [7]: 100%; Population Mitochondria Different-Phenotype (%) [7]: 100%; Population Mitotic Cells (%) [7]: 2%; Population Normal (%) [7]: 84%; Population Pyknosed Nuclei (%) [7]: 59%; Population Tubulin-Different-Phenotype (%) [7]: 100%; Total Cell Count [7]: 269; Population Apoptotic (%) [8]: 100%; Population Fragmented Nuclei (%) [8]: 79%; Population Healthy Nuclei (%) [8]: 10%; Population Hoechst High Intensity Objects (%) [8]: 64%; Population Membrane Permeable-Phenotype (%) [8]: 69%; Population Mitochondria Different-Phenotype (%) [8]: 60%; Population Mitotic Cells (%) [8]: 0%; Population Normal (%) [8]: 35%; Population Pyknosed Nuclei (%) [8]: 9%; Population Tubulin-Different-Phenotype (%) [8]: 60%; Total Cell Count [8]: 614; Population Fragmented Nuclei (%) [9]: 45%; Population Healthy Nuclei (%) [9]: 3%; Population Hoechst High Intensity Objects (%) [9]: 22%; Population Membrane Permeable-Phenotype (%) [9]: 80%; Population Mitochondria Different-Phenotype (%) [9]: 80%; Population Normal (%) [9]: 77%; Population Pyknosed Nuclei (%) [9]: 50%; Population Tubulin-Different-Phenotype (%) [9]: 80%; Total Cell Count [9]: 185; Population Apoptotic (%) [10]: 100%; Population Fragmented Nuclei (%) [10]: 25%; Population Healthy Nuclei (%) [10]: 35%; Population Hoechst High Intensity Objects (%) [10]: 34%; Population Membrane Permeable-Phenotype (%) [10]: 90%; Population Mitochondria Different-Phenotype (%) [10]: 90%; Population Mitotic Cells (%) [10]: 0%; Population Normal (%) [10]: 65%; Population Pyknosed Nuclei (%) [10]: 39%; Population Tubulin-Different-Phenotype (%) [10]: 90%; Total Cell Count [10]: 43; Population Apoptotic (%) [11]: 97%; Population Fragmented Nuclei (%) [11]: 40%; Population Healthy Nuclei (%) [11]: 3%; Population Hoechst High Intensity Objects (%) [11]: 18%; Population Membrane Permeable-Phenotype (%) [11]: 71%; Population Mitochondria Different-Phenotype (%) [11]: 85%; Population Mitotic Cells (%) [11]: 2%; Population Normal (%) [11]: 81%; Population Pyknosed Nuclei (%) [11]: 55%; Population Tubulin-Different-Phenotype (%) [11]: 85%; Total Cell Count [11]: 260; Population Apoptotic (%) [12]: 100%; Population Fragmented Nuclei (%) [12]: 85%; Population Healthy Nuclei (%) [12]: 12%; Population Hoechst High Intensity Objects (%) [12]: 67%; Population Membrane Permeable-Phenotype (%) [12]: 81%; Population Mitochondria Different-Phenotype (%) [12]: 72%; Population Mitotic Cells (%) [12]: 0%; Population Normal (%) [12]: 32%; Population Pyknosed Nuclei (%) [12]: 1%; Population Tubulin-Different-Phenotype (%) [12]: 72%; Total Cell Count [12]: 534
